Active and inactive are the calls of the source. The rule behind the calls is not given here.
Columns and labels:
[1] = system: J774.A1; assay: Antiinflammatory activity in LPS-induced mouse J774.A1 cells assessed as inhibition of LPS-induced IL-1 beta transcription preincubated for 0.5 hrs followed by LPS stimulation for 6 hrs by RT-qPCR method; type: functional, cell-based; conditions: dose 5-10 µM, time 6.5 hrs
Method in brief: (§1)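 J774A.1 or THP-1 cells pretreated 0.5 h at 10 or 5 μM, then LPS 0.5 μg/mL for 6 h. TRIzol RNA; IL-6, TNF-α and IL-1β transcripts by RT-qPCR, normalized to β-actin and control; 3 independent experiments, mean ± SEM.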

[2] = system: J774.A1; assay: Antiinflammatory activity in LPS-induced mouse J774.A1 cells assessed as inhibition of LPS-induced TNF-alpha transcription preincubated for 0.5 hrs followed by LPS stimulation for 6 hrs by RT-qPCR method; type: functional, cell-based; conditions: dose 5-10 µM, time 6.5 hrs; method in brief: as §1
[3] = system: J774.A1; assay: Antiinflammatory activity in LPS-induced mouse J774.A1 cells assessed as inhibition of LPS-induced IL-6 transcription preincubated for 0.5 hrs followed by LPS stimulation for 6 hrs by RT-qPCR method; type: functional, cell-based; conditions: dose 5-10 µM, time 6.5 hrs; method in brief: as §1
[4] = system: J774.A1; assay: Antiinflammatory activity in LPS-induced mouse J774.A1 cells assessed as inhibition of LPS-induced TNF-alpha release at 10 uM preincubated for 30 mins followed by LPS stimulation for 24 hrs by ELISA method; type: functional; conditions: time 24.5 hrs
Method in brief: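 J774A.1 macrophages pretreated 30 min at 10 μM, then challenged with LPS 0.5 μg/mL for 24 h at 37 °C, 5% CO2. Medium IL-6 and TNF-α measured by ELISA, normalized to total lysate protein.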

[5] = system: J774.A1; assay: Antiinflammatory activity in LPS-induced mouse J774.A1 cells assessed as inhibition of LPS-induced IL-6 release preincubated for 30 mins followed by LPS stimulation for 24 hrs by ELISA method; type: functional, cell-based
Method in brief: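 Dose-response in J774A.1 cells: 30 min pretreatment at 10, 5, 2.5 or 1.25 μM, then LPS 0.5 μg/mL for 24 h. IL-6 and TNF-α by ELISA, normalized to lysate protein; IC50 from the dose-response; 3 independent experiments, mean ± SEM.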

[6] = system: THP-1; assay: Antiinflammatory activity in LPS-induced human THP-1 cells assessed as inhibition of LPS-induced TNF-alpha release preincubated for 30 mins followed by LPS stimulation for 24 hrs by ELISA method; type: functional, cell-based
Method in brief: (§2)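 THP-1 or LX-2 cells in DMEM with 10% FBS, 37 °C, 5% CO2. Pretreated 30 min at 10, 5, 2.5 or 1.25 μM, then LPS 0.5 μg/mL for 24 h. IL-6 and TNF-α in medium measured by ELISA, normalized to lysate total protein; mean ± SEM of 3 independent experiments.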

[7] = system: LX-2; assay: Antiinflammatory activity in LPS-induced human LX2 cells assessed as inhibition of LPS-induced TNF-alpha release preincubated for 30 mins followed by LPS stimulation for 24 hrs by ELISA method; type: functional, cell-based; method in brief: as §2
[8] = system: THP-1; assay: Antiinflammatory activity in LPS-induced human THP-1 cells assessed as inhibition of LPS-induced IL-6 transcription preincubated for 0.5 hrs followed by LPS stimulation for 6 hrs by RT-qPCR method; type: functional, cell-based; conditions: dose 5-10 µM, time 6.5 hrs; method in brief: as §1
[9] = system: THP-1; assay: Antiinflammatory activity in LPS-induced human THP-1 cells assessed as inhibition of LPS-induced IL-1 beta transcription preincubated for 0.5 hrs followed by LPS stimulation for 6 hrs by RT-qPCR method; type: functional, cell-based; conditions: dose 5-10 µM, time 6.5 hrs; method in brief: as §1
[10] = system: J774.A1; assay: Inhibition of NF-kappaB pathway in LPS-induced mouse J774.A1 cells assessed as inhibition of IkappaB-alpha degradation preincubated with compound for 2 hrs followed by LPS-stimulation and measured after 30 mins by Western blot analysis; type: cell-based; conditions: dose 5-10 µM, time 2.5 hrs
Method in brief: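 J774A.1 cells preincubated with 10 or 5 μM or DMSO for 2 h, then LPS 0.5 μg/mL for 30 min. RIPA lysates run on 12.5% SDS-PAGE, transferred to PVDF, blocked with 5% milk; probed for IκB-α and p-p65, with GAPDH and p65 as loading controls; ECL detection; densitometry.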

[11] = system: Mus musculus; assay: Protection against LPS-induced C57/BL6 mouse acute lung injury model assessed as improvement in structural distruption of lung tissue at 20 mg/kg via oral gavage preincubated for 30 mins followed by LPS stimulation for 6 hrs; type: functional, organism-based; conditions: time 6.5 hrs
Method in brief: (§3)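 Mice dosed 20 mg/kg by gavage (dexamethasone 20 mg/kg comparator), intratracheal LPS 5 mg/kg 30 min later, killed at 6 h. Right upper lobe fixed in paraformaldehyde, H&E; lung wet/dry ratio; BALF protein, total cells and neutrophils counted; n = 5 mice per group, mean ± SEM.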

[12] = system: Mus musculus; assay: Protection against LPS-induced C57/BL6 mouse acute lung injury model assessed as reduction in protein concentration in BALF at 20 mg/kg via oral gavage preincubated for 30 mins followed by LPS stimulation for 6 hrs; type: functional, organism-based; conditions: time 6.5 hrs; method in brief: as §3
[13] = system: Mus musculus; assay: Antiinflammatory activity in LPS-induced C57/BL6 mouse acute lung injury model assessed as reduction in macrophage infiltration at 20 mg/kg via oral gavage preincubated for 30 mins followed by LPS stimulation for 6 hrs by immunohistochemical staining based analysis; type: functional, organism-based; conditions: time 6.5 hrs
Method in brief: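 Same ALI model: 20 mg/kg oral, intratracheal LPS 5 mg/kg 30 min later, lungs at 6 h. Paraffin sections given citrate (pH 6.5) antigen retrieval, 3% H2O2 and 5% BSA block, anti-F4/80 12 h at 4 °C, HRP secondary, DAB and hematoxylin; F4/80 positivity quantified; n = 5 per group.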

[14] = system: Mus musculus; assay: Protection against LPS-induced sepsis in C57/BL6 mouse model assessed as improvement in survival rate at 20 mg/kg, po preincubated with compound followed by LPS stimulation for 1 hr and measured every 12 hrs by 6 days; type: functional, organism-based; conditions: time 6.0 day
Method in brief: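 Sepsis model in C57BL/6 mice, n = 12 per group: oral 20 mg/kg, then intraperitoneal LPS 20 mg/kg 1 h later; saline control. Survival checked every 12 h and body weight every 24 h for 6 days.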

[15] = AUC (0 to t) in rat at 10 mg/kg, po; type: ADME, organism-based; parameters: dose 10 mg/kg, route po; conditions: in vivo
Method in brief: (§4)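 Rats dosed intravenously at 1 mg/kg or orally at 10 mg/kg; plasma pharmacokinetic parameters AUC(0-t), Tmax, T1/2, Cmax and oral bioavailability F derived from the two routes.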

[16] = Tmax in rat at 10 mg/kg, po; type: ADME, organism-based; conditions: in vivo; method in brief: as §4
[17] = Cmax in rat at 1 mg/kg, iv; type: ADME, organism-based; parameters: dose 1 mg/kg, route iv; conditions: in vivo; method in brief: as §4
[18] = Oral bioavailability in rat at 10 mg/kg; type: ADME, organism-based; conditions: in vivo; method in brief: as §4
[19] = system: Mus musculus; assay: Protection against LPS-induced sepsis in C57/BL6 mouse model assessed as reduction of lymph node hyperplasia at 20 mg/kg, po preincubated with compound followed by LPS stimulation for 1 hr by H and E staining based analysis; type: functional, organism-based
Method in brief: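 Mice given 20 mg/kg orally, then intraperitoneal LPS 20 mg/kg 1 h later; n = 12 per group. Kidney, liver, heart and spleen weighed; spleen sections H&E-stained for histology.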

[20] = system: Mus musculus; assay: Antiinflammatory activity in LPS-induced C57/BL6 mouse acute lung injury model assessed as decrease in IL-6 level in serum at 20 mg/kg via oral gavage preincubated for 30 mins followed by LPS stimulation for 6 hrs by ELISA; conditions: time 6.5 hrs

IC50 [5]: 1.33 µM | IC50 [6]: 1.67 µM | IC50 [7]: 2.91 µM | AUC(0-t) [15]: 22900 ng·h/mL | Tmax [16]: 5 h | Cmax [17]: 1360 ng/mL | bioavailability [18]: 36.3%
Compound: COc1cc2nccc(Oc3ccc(NC(=O)c4cn(-c5ccccc5)c5ccccc5c4=O)cc3)c2cc1OC
inhibition [1]: Dose-Dependent Effect | inhibition [2]: Dose-Dependent Effect | inhibition [3]: Dose-Dependent Effect | inhibition at 10 µM [4]: 82.6% | inhibition ([5]; dose 1.25-10 µM, time 24.5 hrs): Dose-Dependent Effect | inhibition [8]: Dose-Dependent Effect | inhibition [9]: Dose-Dependent Effect | inhibition [10]: Dose-Dependent Effect | Activity [11]: Active | Activity [12]: Active | Activity [13]: Active | Activity [14]: Active | Activity [19]: Active | Activity [20]: Active

Reference: ChEMBL document CHEMBL5346889, “Discovery of 4-oxo-N-phenyl-1,4-dihydroquinoline-3-carboxamide derivatives as novel anti-inflammatory agents for the treatment of acute lung injury and sepsis” (Eur J Med Chem, 2023)
